What was measured:
Type in all cases: functional, cell-based
[1] = test system: MCF7; assay: Cytotoxicity against human MCF7 cells after 48 hrs by MTT assay; details: MCF7, 48 h
Procedure, shortened: (§1)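 Human cancer cell lines (A549 lung, MCF-7 breast, DU-145 prostate, HeLa cervical) exposed to compounds for 48 h; 50% inhibitory concentration derived, average of three individual experiments; doxorubicin reference agent.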

[2] = test system: DU-145; assay: Cytotoxicity against human DU145 cells after 48 hrs by MTT assay; details: DU-145, 48 h; procedure, shortened: as §1
[3] = test system: HeLa; assay: Cytotoxicity against human HeLa cells after 48 hrs by MTT assay; procedure, shortened: as §1
[4] = test system: A549; assay: Cytotoxicity against human A549 cells after 48 hrs by MTT assay; details: A549, 48 h; procedure, shortened: as §1

Structure (SMILES) | IC50 [1] [µM] | IC50 [2] [µM] | IC50 [3] [µM] | IC50 [4] [µM]
COc1cc(-c2nc(CN)cc3c4ccccc4n(C)c23)cc(OC)c1OC | 15.1 | 14.8 | 19.9 | 18.2
Fc1ccc(-c2nc(CNC(=S)SCc3ccccc3)cc3c2[nH]c2ccccc23)cc1 | 7.41 | 3.71 | 3.81 | 39.8
COc1ccc(-c2nc(CNC(=S)SCc3ccccc3)cc3c4ccccc4n(C)c23)cc1 | 3.36 | 6.91 | 13.8 | 9.12
CSC(=S)NCc1cc2c([nH]c3ccccc32)c(-c2ccc(C(F)(F)F)cc2)n1 | 15.8 | 9.54 | 12.6 | 16.9
C=CCSC(=S)NCc1cc2c([nH]c3ccccc32)c(-c2ccc(C(F)(F)F)cc2)n1 | 10.9 | 7.76 | 10.6 | 18.6
COc1ccc(-c2nc(CN)cc3c4ccccc4n(C)c23)cc1 | 16.6 | 12.8 | 14.8 | 20.1
COc1cc(-c2nc(CNC(=S)SC)cc3c4ccccc4n(C)c23)cc(OC)c1OC | 15.2 | 6.16 | 16.9 | 12.5
C=CCSC(=S)NCc1cc2c([nH]c3ccccc32)c(-c2cc(OC)c(OC)c(OC)c2)n1 | 15.8 | 13.8 | 23.2 | 12.8
C=CCSC(=S)NCc1cc2c3ccccc3n(C)c2c(-c2ccc(OC)cc2)n1 | 3.2 | 2.5 | 8.3 | 10
COc1ccc(-c2nc(CNC(=S)SC)cc3c4ccccc4n(C)c23)cc1 | 1.51 | 1.41 | 2.57 | 5.12
Cn1c2ccccc2c2cc(CN)nc(-c3ccc(C(F)(F)F)cc3)c21 | 11.7 | 7.76 | 15.1 | 19.2
COc1ccc(-c2nc(CN)cc3c2[nH]c2ccccc23)cc1 | 18.9 | 17.4 | 18.6 | 17.8
COc1cc(-c2nc(CNC(=S)SC)cc3c2[nH]c2ccccc23)cc(OC)c1OC | 8.91 | 5.62 | 11.3 | 8.12
C=CCSC(=S)NCc1cc2c3ccccc3n(C)c2c(-c2ccc(C(F)(F)F)cc2)n1 | 4.78 | 1.99 | 4.67 | 4.26
COc1cc(-c2nc(CNC(=S)SCc3ccccc3)cc3c4ccccc4n(C)c23)cc(OC)c1OC | 13.9 | 10.6 | 12.3 | 14.1
COc1ccc(-c2nc(CNC(=S)SC)cc3c2[nH]c2ccccc23)cc1 | 8.51 | 1.14 | 7.78 | 7.94

Source: ChEMBL document CHEMBL3603803, “Design and synthesis of dithiocarbamate linked β-carboline derivatives: DNA topoisomerase II inhibition with DNA binding and apoptosis inducing ability” (Bioorg Med Chem, 2015)
